Calls of active or inactive are those of the source. The calls are words filed in the database; no cut-off is given here.
Key:
[1] = molecular target: T1, Muscarinic acetylcholine receptor M1 (Homo sapiens) (UniProt P11229); assay: Intrinsic activity at human muscarinic M1 receptor expressed in CHO cells assessed as intracellular calcium mobilization after 10 to 15 mins by FLIPR assay; format: functional, cell-based
T1 sequence (whole entry): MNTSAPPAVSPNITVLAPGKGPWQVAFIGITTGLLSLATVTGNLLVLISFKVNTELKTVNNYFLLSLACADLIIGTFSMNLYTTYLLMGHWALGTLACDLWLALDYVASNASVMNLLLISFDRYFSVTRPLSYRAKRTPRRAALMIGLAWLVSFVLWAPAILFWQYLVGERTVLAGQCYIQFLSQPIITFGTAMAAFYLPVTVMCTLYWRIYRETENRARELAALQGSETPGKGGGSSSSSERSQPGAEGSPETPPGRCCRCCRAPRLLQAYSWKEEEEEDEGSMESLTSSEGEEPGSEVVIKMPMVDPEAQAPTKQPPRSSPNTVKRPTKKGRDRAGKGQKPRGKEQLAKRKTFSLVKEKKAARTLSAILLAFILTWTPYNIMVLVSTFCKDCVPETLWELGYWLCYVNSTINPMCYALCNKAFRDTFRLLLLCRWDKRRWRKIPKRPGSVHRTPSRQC
Method in brief: (§1)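 Human M1 mAChR stably expressed in CHO cells; agonist-induced intracellular Ca2+ mobilization read by fluorometric imaging plate reader (FLIPR).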

D(3) dopamine receptor = D(3) dopamine receptor (Homo sapiens, UniProt P35462); assay: Binding affinity to dopamine D3 receptor
D(3) dopamine receptor, sequence (P35462 whole entry): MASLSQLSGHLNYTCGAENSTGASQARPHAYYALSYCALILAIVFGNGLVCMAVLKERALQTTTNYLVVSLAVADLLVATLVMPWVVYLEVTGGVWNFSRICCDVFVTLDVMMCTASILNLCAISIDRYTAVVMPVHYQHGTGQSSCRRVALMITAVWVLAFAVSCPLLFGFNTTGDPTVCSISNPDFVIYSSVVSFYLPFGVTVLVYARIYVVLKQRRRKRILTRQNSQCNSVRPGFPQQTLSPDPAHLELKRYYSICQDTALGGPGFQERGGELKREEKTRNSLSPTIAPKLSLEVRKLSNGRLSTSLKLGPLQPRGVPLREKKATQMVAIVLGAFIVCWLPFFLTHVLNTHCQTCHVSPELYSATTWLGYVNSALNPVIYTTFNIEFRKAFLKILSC

[2] = molecular target: Voltage-gated inwardly rectifying potassium channel KCNH2 (Homo sapiens, UniProt Q12809); assay: Binding affinity to human ERG
Voltage-gated inwardly rectifying potassium channel KCNH2, sequence (Q12809 whole entry): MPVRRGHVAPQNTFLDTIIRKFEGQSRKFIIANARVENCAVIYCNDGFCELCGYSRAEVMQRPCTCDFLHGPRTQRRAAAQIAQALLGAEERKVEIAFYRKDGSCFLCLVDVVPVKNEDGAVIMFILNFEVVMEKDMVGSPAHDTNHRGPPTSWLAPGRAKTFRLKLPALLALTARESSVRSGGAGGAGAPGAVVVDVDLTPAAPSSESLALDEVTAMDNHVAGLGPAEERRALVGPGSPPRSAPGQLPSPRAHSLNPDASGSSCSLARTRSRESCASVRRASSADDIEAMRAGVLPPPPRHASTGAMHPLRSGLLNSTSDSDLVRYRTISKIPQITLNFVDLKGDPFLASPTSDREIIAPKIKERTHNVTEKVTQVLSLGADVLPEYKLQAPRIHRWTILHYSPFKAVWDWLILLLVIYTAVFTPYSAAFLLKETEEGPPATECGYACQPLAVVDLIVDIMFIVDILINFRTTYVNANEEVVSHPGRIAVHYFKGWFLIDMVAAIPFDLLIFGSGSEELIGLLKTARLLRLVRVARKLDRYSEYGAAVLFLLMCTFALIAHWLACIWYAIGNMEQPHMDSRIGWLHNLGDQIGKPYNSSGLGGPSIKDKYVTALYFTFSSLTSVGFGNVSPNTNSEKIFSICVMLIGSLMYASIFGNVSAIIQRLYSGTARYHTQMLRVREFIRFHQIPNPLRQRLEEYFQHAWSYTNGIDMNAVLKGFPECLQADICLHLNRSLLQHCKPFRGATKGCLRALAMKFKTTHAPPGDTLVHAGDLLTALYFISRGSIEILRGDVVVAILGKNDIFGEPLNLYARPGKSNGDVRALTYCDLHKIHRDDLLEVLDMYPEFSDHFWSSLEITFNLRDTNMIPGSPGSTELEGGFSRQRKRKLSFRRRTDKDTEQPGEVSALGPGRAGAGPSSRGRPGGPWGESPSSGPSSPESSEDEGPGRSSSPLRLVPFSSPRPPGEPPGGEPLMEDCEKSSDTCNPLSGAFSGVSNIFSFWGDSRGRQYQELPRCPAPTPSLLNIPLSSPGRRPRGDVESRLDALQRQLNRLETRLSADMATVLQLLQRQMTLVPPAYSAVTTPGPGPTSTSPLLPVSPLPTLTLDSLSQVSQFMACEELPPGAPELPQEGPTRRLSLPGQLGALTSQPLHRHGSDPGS

[3] = molecular target: T2, Muscarinic acetylcholine receptor M4 (Homo sapiens, UniProt P08173); assay: Agonist activity at human muscarinic M4 receptor expressed in CHO cells coexpressing Galpha16 subunit assessed as intracellular calcium mobilization after 10 to 15 mins by FLIPR assay; format: functional, cell-based
T2 sequence (P08173 whole entry): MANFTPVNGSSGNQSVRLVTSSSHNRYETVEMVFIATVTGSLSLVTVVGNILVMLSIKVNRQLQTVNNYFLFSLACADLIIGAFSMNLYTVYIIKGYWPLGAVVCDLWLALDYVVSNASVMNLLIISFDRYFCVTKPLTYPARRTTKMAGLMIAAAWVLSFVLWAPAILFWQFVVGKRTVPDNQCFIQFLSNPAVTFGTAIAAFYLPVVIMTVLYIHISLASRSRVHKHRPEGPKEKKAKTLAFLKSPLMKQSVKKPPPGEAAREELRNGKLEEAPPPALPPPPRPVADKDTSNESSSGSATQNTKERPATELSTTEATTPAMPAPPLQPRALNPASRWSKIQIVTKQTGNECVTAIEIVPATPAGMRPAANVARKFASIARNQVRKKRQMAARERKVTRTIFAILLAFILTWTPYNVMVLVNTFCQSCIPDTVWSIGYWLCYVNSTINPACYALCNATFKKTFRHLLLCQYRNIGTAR

[4] = molecular target: T3, Muscarinic acetylcholine receptor M1 (Homo sapiens, UniProt P11229); assay: Agonist activity at human muscarinic M1 receptor expressed in CHO cells assessed as intracellular calcium mobilization after 10 to 15 mins by FLIPR assay; format: functional, cell-based; method in brief: as §1
T3 sequence (P11229 whole entry): T1 sequence (whole entry)

[5] = molecular target: T4, Muscarinic acetylcholine receptor M3 (Homo sapiens, UniProt P20309); assay: Agonist activity at human muscarinic M3 receptor expressed in CHO cells assessed as intracellular calcium mobilization after 10 to 15 mins by FLIPR assay; format: functional, cell-based
Target sequence in this assay (P20309 whole entry): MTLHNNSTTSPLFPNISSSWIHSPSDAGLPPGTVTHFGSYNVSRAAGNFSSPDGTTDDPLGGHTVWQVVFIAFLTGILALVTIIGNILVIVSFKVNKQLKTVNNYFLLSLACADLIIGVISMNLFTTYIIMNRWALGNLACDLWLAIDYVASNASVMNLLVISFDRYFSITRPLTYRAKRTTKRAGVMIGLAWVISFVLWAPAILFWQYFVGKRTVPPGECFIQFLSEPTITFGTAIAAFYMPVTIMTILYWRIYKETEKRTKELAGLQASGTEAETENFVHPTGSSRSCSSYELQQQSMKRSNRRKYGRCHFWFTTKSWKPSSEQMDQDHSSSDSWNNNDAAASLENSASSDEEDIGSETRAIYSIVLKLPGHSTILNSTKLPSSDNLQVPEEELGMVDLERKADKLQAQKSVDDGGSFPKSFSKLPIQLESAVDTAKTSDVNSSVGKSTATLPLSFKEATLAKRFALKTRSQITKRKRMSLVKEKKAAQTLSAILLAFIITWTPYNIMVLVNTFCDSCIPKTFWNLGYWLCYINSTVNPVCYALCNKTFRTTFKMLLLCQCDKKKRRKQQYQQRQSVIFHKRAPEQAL

[6] = molecular target: T5, Muscarinic acetylcholine receptor M2 (Homo sapiens, UniProt P08172); assay: Agonist activity at human muscarinic M2 receptor expressed in CHO cells coexpressing Galpha16 subunit assessed as intracellular calcium mobilization after 10 to 15 mins by FLIPR assay; format: functional, cell-based
T5 sequence (P08172 whole entry): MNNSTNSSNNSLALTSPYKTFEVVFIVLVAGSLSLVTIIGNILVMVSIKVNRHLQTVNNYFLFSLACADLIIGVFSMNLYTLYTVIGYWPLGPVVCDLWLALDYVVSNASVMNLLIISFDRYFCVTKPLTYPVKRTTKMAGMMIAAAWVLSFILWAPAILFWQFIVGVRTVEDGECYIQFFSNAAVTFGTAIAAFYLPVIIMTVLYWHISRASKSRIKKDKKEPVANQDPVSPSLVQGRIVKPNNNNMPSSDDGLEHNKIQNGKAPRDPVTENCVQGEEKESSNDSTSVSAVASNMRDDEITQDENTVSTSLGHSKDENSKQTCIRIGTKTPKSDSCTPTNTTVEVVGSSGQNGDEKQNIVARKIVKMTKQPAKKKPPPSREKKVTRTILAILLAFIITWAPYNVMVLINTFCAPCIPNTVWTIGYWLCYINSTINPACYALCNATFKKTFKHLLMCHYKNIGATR

[7] = molecular target: T6, 5-hydroxytryptamine receptor 1A (Homo sapiens, UniProt P08908); assay: Activity at 5HT1A receptor
T6 sequence (P08908 whole entry): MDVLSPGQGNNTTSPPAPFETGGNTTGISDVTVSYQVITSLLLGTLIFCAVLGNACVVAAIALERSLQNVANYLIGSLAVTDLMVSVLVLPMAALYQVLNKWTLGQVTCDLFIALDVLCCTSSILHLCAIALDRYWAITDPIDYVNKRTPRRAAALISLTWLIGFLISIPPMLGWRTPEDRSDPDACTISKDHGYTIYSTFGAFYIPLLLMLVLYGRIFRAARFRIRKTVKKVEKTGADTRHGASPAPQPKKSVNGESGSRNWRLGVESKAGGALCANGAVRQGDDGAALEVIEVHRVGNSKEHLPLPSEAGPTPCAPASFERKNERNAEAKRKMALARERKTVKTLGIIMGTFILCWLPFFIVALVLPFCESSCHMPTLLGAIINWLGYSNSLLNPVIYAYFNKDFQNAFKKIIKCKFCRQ

[8] = molecular target: 5-hydroxytryptamine receptor 2A (Homo sapiens, UniProt P28223); assay: Binding affinity to 5HT2A receptor
5-hydroxytryptamine receptor 2A, sequence (P28223 whole entry): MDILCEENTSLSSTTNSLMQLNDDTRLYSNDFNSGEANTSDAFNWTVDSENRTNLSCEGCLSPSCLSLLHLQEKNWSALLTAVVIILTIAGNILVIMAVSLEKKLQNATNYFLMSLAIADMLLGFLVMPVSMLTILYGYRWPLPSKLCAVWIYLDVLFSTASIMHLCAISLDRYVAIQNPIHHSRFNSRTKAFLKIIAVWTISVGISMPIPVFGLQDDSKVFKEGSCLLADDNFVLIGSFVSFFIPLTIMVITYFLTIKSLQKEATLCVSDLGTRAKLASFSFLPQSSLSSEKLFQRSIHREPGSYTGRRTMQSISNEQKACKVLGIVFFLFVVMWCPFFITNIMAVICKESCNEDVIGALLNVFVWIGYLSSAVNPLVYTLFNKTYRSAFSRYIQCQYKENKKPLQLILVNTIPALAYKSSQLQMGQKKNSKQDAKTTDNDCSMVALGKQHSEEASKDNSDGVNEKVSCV

D(2) dopamine receptor = D(2) dopamine receptor (Homo sapiens, UniProt P14416); assay: Binding affinity to dopamine D2 receptor
D(2) dopamine receptor, sequence (P14416 whole entry): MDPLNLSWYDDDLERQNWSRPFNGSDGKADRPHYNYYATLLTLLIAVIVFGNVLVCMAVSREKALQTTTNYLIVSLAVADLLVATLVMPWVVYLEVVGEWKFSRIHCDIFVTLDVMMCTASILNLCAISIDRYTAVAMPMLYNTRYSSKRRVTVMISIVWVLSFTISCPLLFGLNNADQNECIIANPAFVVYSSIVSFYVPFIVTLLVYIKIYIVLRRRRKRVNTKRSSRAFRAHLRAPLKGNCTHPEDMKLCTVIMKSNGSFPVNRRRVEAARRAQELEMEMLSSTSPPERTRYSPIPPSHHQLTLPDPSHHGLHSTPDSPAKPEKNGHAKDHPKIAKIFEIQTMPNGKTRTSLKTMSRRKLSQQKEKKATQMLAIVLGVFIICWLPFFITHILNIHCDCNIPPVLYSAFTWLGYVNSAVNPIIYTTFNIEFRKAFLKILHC

[9] = Ratio of drug level in brain to blood in rat at 3 mg/kg, po; format: ADME, organism-based; design: dose 3 mg/kg, route oral
Rattus norvegicus [10] = assay: Increase in neuronal firing rate in Sprague-Dawley rat hippocampal CA1 region at 1 mg/kg, iv pretreated with 3 mg/kg, ip mAChR antagonist scopolamine for 10 mins; format: functional, organism-based
Rattus norvegicus [11] = assay: Antidementia activity against scopolamine-induced amnesia in Wistar rat assessed as improvement in recall latency to transfer from bright to dark compartment administered orally 2 hrs before scopolamine challenge measured after 24 hrs post training by passive avoidance test; format: functional, organism-based
Method in brief: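 Rat passive avoidance task with scopolamine (0.8 mg/kg) given to induce amnesia. Test agent dosed orally at 1, 3 and 10 mg/kg. Groups compared with vehicle-treated controls and with scopolamine alone.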

Rattus norvegicus [12] = assay: Increase in neuronal firing rate in Sprague-Dawley rat hippocampal CA1 region at 0.3 mg/kg, iv; format: functional, organism-based; design: dose 0.3 mg/kg
Method in brief: (§2)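 Rat hippocampal CA1 neuronal cell firing rate recorded after iv dosing at 0.3 or 1 mg/kg. Where used, scopolamine was given at 3 mg/kg ip […] before the iv dose. Statistics by repeated measures ANOVA.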

[13] = molecular target: T7, Muscarinic acetylcholine receptor M2 (Homo sapiens) (UniProt P08172); assay: Intrinsic activity at human muscarinic M2 receptor expressed in CHO cells coexpressing Galpha16 subunit assessed as intracellular calcium mobilization after 10 to 15 mins by FLIPR assay; format: functional, cell-based
T7 sequence (whole entry): T5 sequence (P08172 whole entry)

[14] = molecular target: T8, Muscarinic acetylcholine receptor M4 (Homo sapiens) (UniProt P08173); assay: Intrinsic activity at human muscarinic M4 receptor expressed in CHO cells coexpressing Galpha16 subunit assessed as intracellular calcium mobilization after 10 to 15 mins by FLIPR assay; format: functional, cell-based
T8 sequence (whole entry): T2 sequence (P08173 whole entry)

Rattus norvegicus [15] = assay: Increase in neuronal firing rate in Sprague-Dawley rat hippocampal CA1 region at 1 mg/kg, iv; format: functional; method in brief: as §2
[16] = molecular target: T4, Muscarinic acetylcholine receptor M3; assay: Intrinsic activity at human muscarinic M3 receptor expressed in CHO cells assessed as intracellular calcium mobilization after 10 to 15 mins by FLIPR assay; format: functional, cell-based
Target sequence in this assay (P20309 whole entry, looked up): as the sequence (P20309 whole entry) above

[17] = molecular target: T9, Muscarinic acetylcholine receptor M5 (Homo sapiens, UniProt P08912); assay: Agonist activity at human muscarinic M5 receptor expressed in CHO cells assessed as intracellular calcium mobilization after 10 to 15 mins by FLIPR assay; format: functional, cell-based
T9 sequence (P08912 whole entry): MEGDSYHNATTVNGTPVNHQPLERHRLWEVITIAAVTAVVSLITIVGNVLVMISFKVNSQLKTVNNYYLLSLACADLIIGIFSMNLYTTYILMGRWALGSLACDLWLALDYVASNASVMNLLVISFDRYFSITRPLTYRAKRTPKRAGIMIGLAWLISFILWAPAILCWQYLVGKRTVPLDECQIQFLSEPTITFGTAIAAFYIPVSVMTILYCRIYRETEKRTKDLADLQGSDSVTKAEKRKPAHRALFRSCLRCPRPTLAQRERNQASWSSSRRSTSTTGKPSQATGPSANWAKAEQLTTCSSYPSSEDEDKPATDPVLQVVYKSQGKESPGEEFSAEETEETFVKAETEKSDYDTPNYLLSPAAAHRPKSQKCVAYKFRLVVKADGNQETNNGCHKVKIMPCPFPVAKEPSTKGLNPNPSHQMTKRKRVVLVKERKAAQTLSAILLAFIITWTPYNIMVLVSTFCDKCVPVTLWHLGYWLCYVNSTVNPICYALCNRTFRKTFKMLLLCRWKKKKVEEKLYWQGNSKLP

[18] = Blood clearance in rat at 1 mg/kg, iv; format: ADME, organism-based; design: dose 1 mg/kg, route intravenous
Liver microsomes = assay: Intrinsic clearance in human liver microsomes; format: ADME, Microsome
[19] = Half life in rat at 1 mg/kg, iv; format: ADME, organism-based; design: dose 1 mg/kg, route intravenous; conditions: in vivo
[20] = Half life in rat at 3 mg/kg, po; format: ADME, organism-based; design: dose 3 mg/kg, route oral; conditions: in vivo

O=c1[nH]c2ccccc2n1C1CCN(CCCOc2ccc(F)cc2)CC1
Intrinsic activity [1]: 86%
Ki (D(3) dopamine receptor): 1.26 nM
IC50 [2]: 79.4 nM
EC50 [3]: > 25100 nM
EC50 [4]: 398 nM
EC50 [5]: > 25100 nM
EC50 [6]: > 25100 nM
EC50 [7]: 50.1 nM
Ki [8]: 3.16 nM
Ki (D(2) dopamine receptor): 0.501 nM

Cc1cc2c(cc1F)[nH]c(=O)n2C1CCN(C2CCOCC2)CC1
Intrinsic activity [1]: 94%
Kp [9]: 0.6
Activity (Rattus norvegicus [10]): inactive
Activity (Rattus norvegicus [11]): Dose-dependent effect
Activity (Rattus norvegicus [12]): inactive
IC50 [2]: 12600 nM
EC50 [3]: 501 nM
Intrinsic activity [13]: 71%
Intrinsic activity [14]: 71%
fold change (FC) (Rattus norvegicus [15]): 3
Intrinsic activity [16]: 58%

O=c1[nH]c2ccccc2n1C1CCN(C2CCOCC2)CC1
Intrinsic activity [1]: 101%
EC50 [17]: > 10000 nM
clearance [18]: 68 mL/min/kg
Intrinsic activity [13]: 88%
EC50 [5]: > 10000 nM
CLH (Liver microsomes): 0.5 mL/min/g
Intrinsic activity [14]: 77%
half-life [19]: 0.5 h

Cc1ccc2[nH]c(=O)n(C3CCN(C4CCOCC4)CC3)c2c1
Intrinsic activity [1]: 92%
Kp [9]: 0.6
half-life [20]: 2.6 h
IC50 [2]: 25100 nM
EC50 [3]: 631 nM
EC50 [4]: 5.01 nM
Intrinsic activity [13]: 71%
EC50 [5]: 3980 nM
EC50 [6]: 631 nM
Intrinsic activity [14]: 68%
Intrinsic activity [16]: 72%

Reference: ChEMBL document CHEMBL2146410, “Novel N-Substituted Benzimidazolones as Potent, Selective, CNS-Penetrant, and Orally Active M1 mAChR Agonists” (ACS Med Chem Lett, 2010)
